In ChEMBL document CHEMBL1152867, “Targeting QseC signaling and virulence for antibiotic development” (Science, 2008):
Activity calls are given as the source filed them. No cut-off for these calls is given here.

System: Escherichia coli
Assay: Inhibition of [3H]norepinephrine binding to Escherichia coli Qsec by liposome-based scintillation counting assay
In short: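 Liposomes reconstituted with QseC were loaded with tritiated norepinephrine (5 μM) by freeze-thaw in liquid N2 and held 10 min at room temperature, so unbound signal could diffuse out. They were pelleted at 12,000g for 5 min and counted for tritium. Counts were normalized to liposomes loaded with 5 μM tyrosine. Compound was tested at 5 pM and 5 fM.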

## Cc1ccc(N(CC2=NCCN2)c2cccc(O)c2)cc1
  Activity: Active

## CC(C)NCC(O)COc1cccc2ccccc12 (configuration not stated)
  Activity: inactive
